Experimental data published in publication PMC10958515 (ACS Chemical Neuroscience, 2024).
Read-outs that look alike come from different tables or passages of the source.

Columns and labels:
hNaV1.5 = hNaV1.5 (Homo sapiens, UniProt Q14524); assay: Qube automated patch-clamp, NaV subtype inhibition; assay type: cell-based
NaV1.6 [1] = biological target: T1, NaV1.6 (Homo sapiens, UniProt Q9UQD0); assay: Steady-state and use-dependent inhibition; assay type: cell-based; settings: V0.5 holding potential
T1 sequence (Q9UQD0 whole entry): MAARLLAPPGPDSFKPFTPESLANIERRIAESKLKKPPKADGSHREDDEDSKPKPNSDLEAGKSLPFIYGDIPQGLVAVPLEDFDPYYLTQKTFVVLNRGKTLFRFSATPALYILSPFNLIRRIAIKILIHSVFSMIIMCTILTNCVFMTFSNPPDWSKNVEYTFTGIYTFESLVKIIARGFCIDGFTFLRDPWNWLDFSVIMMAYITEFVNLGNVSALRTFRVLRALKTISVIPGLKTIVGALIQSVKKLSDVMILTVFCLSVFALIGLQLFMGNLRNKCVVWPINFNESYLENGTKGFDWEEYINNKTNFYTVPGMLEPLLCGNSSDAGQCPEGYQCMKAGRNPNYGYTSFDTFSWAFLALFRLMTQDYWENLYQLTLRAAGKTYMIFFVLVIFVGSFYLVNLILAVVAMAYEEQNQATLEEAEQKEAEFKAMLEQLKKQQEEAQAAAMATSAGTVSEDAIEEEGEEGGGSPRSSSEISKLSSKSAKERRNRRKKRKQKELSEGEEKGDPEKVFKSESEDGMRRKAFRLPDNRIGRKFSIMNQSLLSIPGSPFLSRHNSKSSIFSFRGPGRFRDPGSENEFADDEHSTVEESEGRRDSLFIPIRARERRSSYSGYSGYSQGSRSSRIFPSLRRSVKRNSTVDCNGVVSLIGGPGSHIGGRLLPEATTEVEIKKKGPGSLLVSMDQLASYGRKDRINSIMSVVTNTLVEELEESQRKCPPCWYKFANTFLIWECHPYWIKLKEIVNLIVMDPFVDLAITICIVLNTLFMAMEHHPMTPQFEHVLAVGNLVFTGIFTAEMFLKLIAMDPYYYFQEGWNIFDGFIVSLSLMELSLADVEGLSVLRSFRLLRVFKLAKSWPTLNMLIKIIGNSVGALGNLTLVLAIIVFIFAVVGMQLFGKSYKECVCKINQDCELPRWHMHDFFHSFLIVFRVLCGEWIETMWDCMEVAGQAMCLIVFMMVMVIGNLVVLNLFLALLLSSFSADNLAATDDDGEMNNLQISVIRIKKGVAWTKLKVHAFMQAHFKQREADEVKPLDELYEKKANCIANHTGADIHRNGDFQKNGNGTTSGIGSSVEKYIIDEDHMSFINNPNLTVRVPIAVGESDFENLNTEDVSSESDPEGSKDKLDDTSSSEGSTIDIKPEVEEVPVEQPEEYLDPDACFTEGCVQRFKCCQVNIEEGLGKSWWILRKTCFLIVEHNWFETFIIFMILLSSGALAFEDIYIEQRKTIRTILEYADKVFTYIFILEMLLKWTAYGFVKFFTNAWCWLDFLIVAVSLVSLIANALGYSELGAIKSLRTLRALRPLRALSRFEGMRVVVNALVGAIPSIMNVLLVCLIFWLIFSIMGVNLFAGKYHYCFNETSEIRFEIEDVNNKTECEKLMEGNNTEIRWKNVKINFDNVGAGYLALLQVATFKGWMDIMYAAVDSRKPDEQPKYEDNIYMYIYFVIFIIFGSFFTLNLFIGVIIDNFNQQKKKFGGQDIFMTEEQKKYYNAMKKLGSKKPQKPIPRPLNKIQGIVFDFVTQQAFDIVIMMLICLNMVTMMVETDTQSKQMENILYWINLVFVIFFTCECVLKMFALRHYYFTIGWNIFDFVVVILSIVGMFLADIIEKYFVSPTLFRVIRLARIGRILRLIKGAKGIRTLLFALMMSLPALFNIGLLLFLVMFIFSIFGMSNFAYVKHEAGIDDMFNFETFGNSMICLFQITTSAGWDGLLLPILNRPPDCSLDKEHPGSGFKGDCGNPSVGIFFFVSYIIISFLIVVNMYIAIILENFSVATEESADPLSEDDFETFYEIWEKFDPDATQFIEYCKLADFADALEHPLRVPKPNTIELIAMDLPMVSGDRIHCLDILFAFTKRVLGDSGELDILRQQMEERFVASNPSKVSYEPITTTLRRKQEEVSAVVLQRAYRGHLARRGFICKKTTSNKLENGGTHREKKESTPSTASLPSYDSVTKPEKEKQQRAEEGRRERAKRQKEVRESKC
T1 sequence (Q92913 1-192 isoform Q92913-2 partner): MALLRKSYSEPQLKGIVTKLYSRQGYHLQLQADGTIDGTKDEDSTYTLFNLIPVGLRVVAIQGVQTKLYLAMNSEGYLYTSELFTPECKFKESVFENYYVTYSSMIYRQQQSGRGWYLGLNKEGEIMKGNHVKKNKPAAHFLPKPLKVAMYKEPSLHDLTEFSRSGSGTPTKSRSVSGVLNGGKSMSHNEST

NaV1.6 [2] = biological target: T1, NaV1.6; assay: Recovery from inactivation in presence of compound; assay type: cell-based
How it was run: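 Human NaV1.6 cells on an automated planar patch-clamp platform at 27 °C. From −120 mV, a 10 s prepulse to 0 mV is followed by a 0 mV test pulse at varying intervals. Mean normalized recovery in compound is fitted biexponentially, and the slow time constant is plotted against concentration. The fraction recovered at 1.7 s quantifies the concentration dependence.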

NaV = settings: cited from earlier work
hNaV1.1 = hNaV1.1 (Homo sapiens, UniProt P35498); assay: Qube automated patch-clamp, NaV subtype inhibition; assay type: cell-based
hNaV1.2 = hNaV1.2 (Homo sapiens, UniProt Q99250); assay: Qube automated patch-clamp, NaV subtype inhibition; assay type: cell-based
seizures = settings: cited from earlier work
[3] = IC50 for steady-state inhibition (P1), first pulse

hNaV1.5, sequence (Q14524 whole entry): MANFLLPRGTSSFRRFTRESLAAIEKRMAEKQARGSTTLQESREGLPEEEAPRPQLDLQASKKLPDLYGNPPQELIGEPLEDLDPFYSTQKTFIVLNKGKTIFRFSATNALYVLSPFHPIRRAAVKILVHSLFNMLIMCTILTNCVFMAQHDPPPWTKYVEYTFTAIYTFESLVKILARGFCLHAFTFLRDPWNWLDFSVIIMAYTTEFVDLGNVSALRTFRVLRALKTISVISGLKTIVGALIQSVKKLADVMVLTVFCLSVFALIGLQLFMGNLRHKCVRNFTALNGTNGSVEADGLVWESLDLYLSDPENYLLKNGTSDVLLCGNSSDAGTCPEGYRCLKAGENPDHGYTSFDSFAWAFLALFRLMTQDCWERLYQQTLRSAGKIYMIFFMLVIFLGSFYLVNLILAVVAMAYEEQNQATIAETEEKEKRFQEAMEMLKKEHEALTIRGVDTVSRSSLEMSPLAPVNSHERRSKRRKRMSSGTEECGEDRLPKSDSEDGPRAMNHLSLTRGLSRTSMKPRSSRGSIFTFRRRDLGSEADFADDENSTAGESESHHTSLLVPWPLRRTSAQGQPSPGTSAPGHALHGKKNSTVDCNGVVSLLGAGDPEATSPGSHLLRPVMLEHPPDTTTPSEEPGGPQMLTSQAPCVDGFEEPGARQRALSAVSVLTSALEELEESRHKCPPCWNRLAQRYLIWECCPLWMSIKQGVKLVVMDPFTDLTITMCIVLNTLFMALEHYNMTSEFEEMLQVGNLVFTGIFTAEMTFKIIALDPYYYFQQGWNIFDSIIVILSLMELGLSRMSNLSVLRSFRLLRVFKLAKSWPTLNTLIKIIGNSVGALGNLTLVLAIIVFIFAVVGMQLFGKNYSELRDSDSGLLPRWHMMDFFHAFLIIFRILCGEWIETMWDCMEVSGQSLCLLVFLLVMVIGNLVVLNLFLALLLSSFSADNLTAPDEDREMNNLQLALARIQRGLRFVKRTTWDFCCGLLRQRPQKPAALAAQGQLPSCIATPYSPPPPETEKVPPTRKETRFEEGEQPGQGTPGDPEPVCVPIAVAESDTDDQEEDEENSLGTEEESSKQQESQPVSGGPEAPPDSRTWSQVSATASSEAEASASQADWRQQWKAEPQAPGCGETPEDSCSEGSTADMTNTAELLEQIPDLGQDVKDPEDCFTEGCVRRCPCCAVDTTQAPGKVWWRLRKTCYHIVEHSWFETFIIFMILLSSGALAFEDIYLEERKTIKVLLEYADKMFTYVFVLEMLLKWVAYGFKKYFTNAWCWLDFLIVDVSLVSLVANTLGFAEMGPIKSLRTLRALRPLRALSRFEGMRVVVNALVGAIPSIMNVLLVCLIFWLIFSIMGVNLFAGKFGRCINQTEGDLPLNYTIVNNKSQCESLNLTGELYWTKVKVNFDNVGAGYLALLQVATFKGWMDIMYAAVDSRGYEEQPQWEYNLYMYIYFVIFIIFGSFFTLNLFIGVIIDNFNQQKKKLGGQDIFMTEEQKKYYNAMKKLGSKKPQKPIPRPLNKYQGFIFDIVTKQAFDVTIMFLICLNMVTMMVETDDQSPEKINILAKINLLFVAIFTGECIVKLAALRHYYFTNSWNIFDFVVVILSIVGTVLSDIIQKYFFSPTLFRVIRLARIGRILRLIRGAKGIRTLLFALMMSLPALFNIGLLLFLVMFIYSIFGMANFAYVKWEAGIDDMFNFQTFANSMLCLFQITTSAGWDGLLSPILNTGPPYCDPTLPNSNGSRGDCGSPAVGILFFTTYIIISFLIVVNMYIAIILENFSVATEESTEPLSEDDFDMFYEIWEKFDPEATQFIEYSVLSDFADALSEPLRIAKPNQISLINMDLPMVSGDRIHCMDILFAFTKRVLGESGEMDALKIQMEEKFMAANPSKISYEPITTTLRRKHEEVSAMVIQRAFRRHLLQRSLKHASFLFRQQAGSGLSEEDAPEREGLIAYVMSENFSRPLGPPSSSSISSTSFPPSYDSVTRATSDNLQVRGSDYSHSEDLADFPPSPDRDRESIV

Row | Structure (SMILES) | IC50 (hNaV1.5) | IC50 (NaV1.6 [1]; [3]) | potency range (NaV) | other results
1 | O=C1NC(=O)C(c2ccccc2)(c2ccccc2)N1 [phenytoin] | 23.8 µM | 12.1 µM | – | IC50 (NaV1.6 [1]; read-out: IC50 for UDB (P500), 500th pulse): 6.8 µM; time to fully equilibrate with the inactivated states (NaV1.6 [2]): ≤ 10 s
2 | COC[C@@H](NC(C)=O)C(=O)NCc1ccccc1 [lacosamide] | – | – | 10 to 100 µM | –
3 | NC(=O)N1c2ccccc2C=Cc2ccccc21 [carbamazepine] | 41.1 µM | 17 µM | – | IC50 (hNaV1.1): 39.3 µM; IC50 (NaV1.6 [1]; IC50 for UDB (P500), 500th pulse): 16.2 µM; IC50 (hNaV1.2): 67.4 µM
4 | Nc1nnc(-c2cccc(Cl)c2Cl)c(N)n1 [lamotrigine] | – | – | 10 to 100 µM | –
5 | Cc1cc(S(=O)(=O)Nc2cscn2)c(F)cc1N(C)[C@H]1CCN(Cc2ccccc2)C1 [NBI-921352] | – | – | – | efficacy in seizure models in vivo (seizures): efficacious and have improved tolerability in rodent seizure models
